Screens as filed in PubChem BioAssay.
MrgX1 PAM: allosterically activates human MrgX1 receptor signaling; Q96LB2; MrgX1-HEK293, Fluo-4 calcium flux, FDSS; hits give high values; B-score at 10 µM; 310,000 tested, 0.63% active; AID 588675;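 active = plate-corrected calcium response at least 3 library SD above typical, normal starting fluorescence, not activating the receptor alone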;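 note: compound read alongside a low EC10 to EC30 dose of BAM8-22 agonist; peak minus trough fluorescence over baseline measured at the second addition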
Target sequence (Q96LB2 whole entry, looked up): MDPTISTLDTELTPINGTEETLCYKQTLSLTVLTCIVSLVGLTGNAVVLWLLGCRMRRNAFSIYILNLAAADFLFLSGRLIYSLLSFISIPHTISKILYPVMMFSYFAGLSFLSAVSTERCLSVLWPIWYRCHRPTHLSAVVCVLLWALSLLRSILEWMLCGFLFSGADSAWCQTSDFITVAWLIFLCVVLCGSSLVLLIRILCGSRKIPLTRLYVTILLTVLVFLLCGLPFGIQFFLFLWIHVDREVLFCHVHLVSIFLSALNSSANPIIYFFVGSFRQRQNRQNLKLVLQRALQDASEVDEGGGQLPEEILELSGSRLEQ
MrgX1 antagonist: antagonists of human MrgX1 receptor; Q96LB2; MRGX1-HEK293 calcium flux, Fluo-4, BAM8-22 antagonism; hits give low values; B-score at 10 µM; 310,000 tested, 1.3% active; AID 588676;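 active = calcium-response B-score plate-corrected more than 3 library SD below zero, starting fluorescence within 5 deviations, no agonist response on first addition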;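 note: peak minus trough fluorescence over baseline after final BAM8-22 challenge near maximal dose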
RGS4 block: inhibitors of human RGS4 | P49798 | 310,000 tested, 0.45% active | B-score at 10 µM | HEK293 M3R/RGS4 inducible, Fluo-4 calcium flux; hits give high values; triggered by carbachol at its EC20;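 active = B-score, a plate-corrected calcium signal, over three deviations above library mean, with baseline fluorescence within five deviations of library mean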;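 note: RGS4 expression induced by doxycycline in cells with stable M3 receptor; B-score is computed from the integrated fluorescence ratio over baseline after carbachol; higher B-score means a larger calcium signal and so more RGS4 inhibition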
Target sequence (P49798 whole entry, looked up): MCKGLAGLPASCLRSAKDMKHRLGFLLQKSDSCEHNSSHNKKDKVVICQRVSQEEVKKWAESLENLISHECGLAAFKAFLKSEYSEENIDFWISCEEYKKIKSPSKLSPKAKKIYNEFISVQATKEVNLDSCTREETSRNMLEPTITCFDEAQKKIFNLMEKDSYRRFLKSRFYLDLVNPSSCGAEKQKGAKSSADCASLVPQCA
RGS4 pot: potentiators or activators of RGS4 | HEK293 M3R/inducible RGS4, carbachol calcium flux Fluo4; hits give low values | B-score at 10 µM | 310,000 tested, 0.92% active;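 active = B-score of the integrated calcium signal more than 4 SD below the library mean, with starting fluorescence not abnormally high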;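 note: negative B-score means reduced calcium response which marks RGS4 activation or potentiation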
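Reagent: ECmax carbachol challenge; Test system: M3R-expressing HEK293 line, RGS4 induced by doxycycline; Schedule: overnight RGS4 induction, 30 min dye load 37 °C, 20 min compound RT; Detection: calcium dye Fluo4 fluorescence; Read-out: Agonist-evoked peak-minus-minimum fluorescence over baseline, integrated ratio, B score.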
KCC2 mod: modulators of human KCC2 chloride dependent transport | KCC2 cells, thallium flux FluoZin-2 fluorescence | B-score of Tl+ flux slope (higher = more flux/activation; lower = inhibition) at 10 µM | 190,000 tested, 2.2% active | AID 1456 | Q9H2X9;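 active = thallium flux slope and its plate-corrected score both differing from the plate sample mean at a set confidence after two filtering rounds, in either direction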;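 note: slope of fluorescence scaled to starting intensity during 10 to 20 s after thallium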
MrgX1 ag: agonists of human MrgX1 receptor | Q96LB2 | MrgX1-HEK293 cells, Fluo-4 calcium fluorescence, agonist mode; hits give high values | AID 588627 | 310,000 tested, 0.44% active | B-score at 10 µM;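 active = calcium response B-score plate-corrected fluorescence ratio at least 3 library SD, with starting fluorescence B-score inside 5 SD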
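Assay system: MrgX1-expressing HEK293 cells / Amount: fifteen thousand cells per well / Doses: test compound in the initial addition of three / Timing: cells plated overnight, dye loaded 0.5 h 37 °C, 0.5 h room temperature / Technique: kinetic calcium dye fluorescence, Fluo-4 NW / Control set: positive and negative controls per plate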
KCC2 secondary: KCC2 (human) modulation, secondary assay. AID 1713. normalised thallium flux (F/F0 slope) at 10 µM. HEK293-KCC2, thallium flux, FluoZin2 fluorescence; hits give high values. shares compounds with KCC2 mod. 3,700 tested, 15% active;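 active = thallium flux slope above the same plate's solvent-only control mean plus 3 SD; inconclusive = the two replicate wells disagree; inactive = no significant difference from solvent-only control wells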
KCC2 bumet counter: thallium flux despite bumetanide block in KCC2 cells, secondary assay 3. shares compounds with KCC2 mod. HEK293-KCC2 + bumetanide/ouabain, thallium flux FluoZin2; hits give high values. normalized thallium flux at 10 µM. 3,700 tested, 49% active. AID 1714;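 active = thallium entry rate above the same plate's blocked-transporter control wells by more than 3 SD; inconclusive = the two repeat wells disagree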;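 note: raw slope of fluorescence over initial fluorescence between 10 and 20 s after thallium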
KCC2 sec2: confirmation of human KCC2 transport modulators; shares compounds with KCC2 mod; HEK293-KCC2, thallium flux FluoZin2 fluorescence; actives lie on both sides; F/F0 rise rate, 10–20 s post-thallium; normalized thallium flux at 10 µM; 3,700 tested, 23% active; AID 1715;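 active = thallium flux slope more than 3 SD above or below the plate's solvent-only control mean, mostly below; inconclusive = the two repeat wells disagreed; inactive = no significant shift from solvent-only controls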
HEK293 Tl flux: acts in parental HEK cells, KCC2 counter-screen; shares compounds with KCC2 mod; HEK293 parental cells, thallium flux FluoZin2, ouabain; baseline-ratio fluorescence slope, 10–20 s after thallium; thallium flux rate (normalised fluorescence) at 10 µM; 3,700 tested, 46% active; AID 1716;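 active = thallium flux rate significantly above the same plate's solvent-only control wells, beyond their mean plus 3 SD; inconclusive = the two replicate wells gave conflicting results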
KCC2 retest ouab: confirmation of human KCC2 modulators with ouabain. 3,700 tested, 48% active. shares compounds with KCC2 mod. raw Tl+ flux slope (below DMSO = inhibition, above = activation) at 10 µM. HEK293-KCC2, thallium flux FluoZin2 fluorescence; bidirectional: low = inhibitor, high = activator;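 active = thallium flux slope beyond 3 SD from same-plate DMSO control mean in most replicates, usually higher, sometimes lower; inconclusive = repeat tests gave conflicting results; inactive = no significant difference from controls in most replicates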;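 note: slope of initial-normalized fluorescence between seconds 10 and 20 after thallium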
HEK293 Tl flux2: counter-screen for KCC2 modulators: effect in parental HEK293 cells. shares compounds with KCC2 mod. thallium flux FluoZin-2 fluorescence slope. thallium flux slope at 10 µM. 3,700 tested, 33% active;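 active = thallium flux slope above the same plate's solvent-control mean plus 3 SD in both duplicate wells; inconclusive = duplicate wells that disagreed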;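 note: run without ouabain in cells lacking the KCC2 cotransporter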
MrgX1 ag confirm: human MrgX1 agonism, re-confirmation screen | 600 tested, 78% active | MrgX1-HEK293, Fluo-4 calcium fluorescence, FDSS | activation, % at 10 µM | AID 602412 | shares compounds with MrgX1 ag;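 active = calcium signal rise, corrected for plate position, at least 3 library SD high, with starting brightness within 5 such deviations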
MrgX1 PAM conf: human MrgX1 positive allosteric modulation, re-confirmation | MrgX1-HEK293, Fluo-4 calcium fluorescence, FDSS | activation (ratio percentage), % at 10 µM | shares compounds with MrgX1 PAM | AID 602413 | 1,200 tested, 13% active;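 active = ratio at least 3 SD above the weak peptide control, stable starting fluorescence, no direct agonism earlier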;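 note: compound followed by low BAM8-22 agonist challenge near EC20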
MrgX1 antag conf: human MrgX1 receptor antagonism, re-confirmation screen | AID 602420 | remaining BAM8-22 calcium response % of control (hits give low values), % at 10 µM | 2,300 tested, 19% active | shares compounds with MrgX1 antagonist | MrgX1-HEK293, BAM8-22 calcium flux, Fluo-4; hits give low values;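 active = remaining agonist calcium response no higher than 100% minus 3 SD of agonist-only control wells, with starting fluorescence near control levels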;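 note: agonist BAM8-22 given at a near maximal EC90 to ECmax level; peak minus minimum fluorescence divided by baseline after agonist addition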
HEK293 Ca flux: MrgX1 antagonist counter-screen hit in parental HEK293 cells | shares compounds with MrgX1 antagonist | AID 624111 | fluorescence ratio F(max-min)/F0 at 10 µM | Fluo-4 calcium fluorescence, FDSS | 4,000 tested, 2% active;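 active = duplicate-averaged calcium fluorescence ratio at least three times the standard deviation of buffer wells, a nonspecific response in parental cells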
HEK293 Ca counter: MrgX1 allosteric activator counter-screen hit in parental HEK293 cells | shares compounds with MrgX1 antagonist | parental HEK293 calcium flux, Fluo-4 fluorescence ratio; hits give high values | fluorescence ratio F(max-min)/F0 at 10 µM | 4,000 tested, 0.4% active;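 active = calcium fluorescence ratio, averaged over duplicates, at least 3 SD of the buffer-well ratio, meaning a nonspecific response in receptor-free cells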;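 note: untransfected parental HEK293 lacking MrgX1 used as counterscreen for MrgX1 allosteric activators; fluorescence change taken during the second addition on a kinetic imager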
HEK293 Ca cntr2: activity in parental HEK293 cells lacking MrgX1 receptor | 4,000 tested, 8.7% active | Fluo-4 calcium fluorescence (FDSS); hits give high values | fluorescence ratio F(max-min)/F0 at 10 µM | shares compounds with MrgX1 antagonist;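 active = calcium fluorescence ratio at least three times the spread of buffer wells, meaning a non-specific response in parental cells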
Large screens that a line does not name were inactive (follow-up assays come after a bar, where shown). Only some compounds are listed: those with a hit (about 4.7% of all), similar ones and a draw of the others.

CS/C(N)=N/C(=S)Nc1cccc(Cl)c1	MrgX1 antagonist -4.6, KCC2 mod 7.5 | KCC2 secondary inactive | KCC2 bumet counter 0.018 | KCC2 sec2 inactive | HEK293 Tl flux inconclusive | KCC2 retest ouab inactive | HEK293 Tl flux2 inconclusive | MrgX1 antag conf inactive | HEK293 Ca flux inactive | HEK293 Ca counter inactive | HEK293 Ca cntr2 inactive
Cc1cc(-c2cccs2)n[nH]1	none
COc1ccc(Nc2nc(C)nc3c2oc2ccccc23)c(OC)c1	none (no result: KCC2 mod)
COc1cc(OC)cc(C2=NC3(CCC(C)CC3)NC2=S)c1 (configuration not stated)	MrgX1 PAM 6.6, KCC2 mod 18 | KCC2 secondary inactive | KCC2 bumet counter 0.019 | KCC2 sec2 inactive | HEK293 Tl flux 0.025 | KCC2 retest ouab inconclusive | HEK293 Tl flux2 inactive | MrgX1 PAM conf inactive | HEK293 Ca flux inactive | HEK293 Ca counter inactive | HEK293 Ca cntr2 inactive
CC(C)Oc1ccc(S(=O)(=O)N2CCCCC2)cc1NC(=O)C1CSC2(C)CCC(=O)N12 (configuration not stated)	none (no result: KCC2 mod)
Cc1onc(-c2ccccc2)c1C(=O)NNC(=S)NC(=O)c1ccc2c(c1)OCO2	KCC2 mod 16, MrgX1 ag 77 | KCC2 secondary 0.014 | KCC2 bumet counter 0.034 | KCC2 sec2 inactive | HEK293 Tl flux inconclusive | KCC2 retest ouab 0.03 | HEK293 Tl flux2 inconclusive | MrgX1 ag confirm 412% | HEK293 Ca flux inactive | HEK293 Ca counter inactive | HEK293 Ca cntr2 104
Cc1ccc(C(=O)Nc2ccc(C(=O)O)cc2NC(=O)c2ccc(C)cc2)cc1	none (no result: KCC2 mod)
O=S(=O)(NC(=S)NC1CCCCC1)c1ccc(Br)cc1	MrgX1 PAM 28, KCC2 mod 11 | KCC2 secondary 0.012 | KCC2 bumet counter 0.028 | KCC2 sec2 inactive | HEK293 Tl flux 0.023 | KCC2 retest ouab 0.033 | HEK293 Tl flux2 0.012 | MrgX1 PAM conf 25% | HEK293 Ca flux inactive | HEK293 Ca counter inactive | HEK293 Ca cntr2 inactive
COC(=O)Nc1nn(-c2ccc(OC)cc2)c(=O)c(C#N)c1C	none (no result: KCC2 mod)
CC1Cc2ccccc2N1C(=O)c1ccc(N2CCCCC2)c([N+](=O)[O-])c1 (configuration not stated)	MrgX1 antagonist -11, KCC2 mod -4.7 | KCC2 secondary inactive | KCC2 bumet counter inconclusive | KCC2 sec2 inconclusive | HEK293 Tl flux inactive | KCC2 retest ouab 0.013 | HEK293 Tl flux2 inactive | MrgX1 antag conf inactive | HEK293 Ca flux inactive | HEK293 Ca counter inactive | HEK293 Ca cntr2 inactive
Cn1c(C(=O)OC(C(=O)NC2CCCCC2)c2cccnc2)cc2sccc21 (configuration not stated)	none
O=C(NNC(=S)NC(=O)c1sc2ccccc2c1Cl)c1ccc(Cl)cc1	MrgX1 antagonist -18, KCC2 mod 25 | KCC2 secondary 0.017 | KCC2 bumet counter 0.053 | KCC2 sec2 inconclusive | HEK293 Tl flux 0.037 | KCC2 retest ouab 0.052 | HEK293 Tl flux2 0.013 | MrgX1 antag conf inactive | HEK293 Ca flux inactive | HEK293 Ca counter inactive | HEK293 Ca cntr2 inactive
CCOC(=O)Nc1ccc2c(c1)N(C(=O)CCN(CC)CC)c1ccccc1CC2	none (no result: KCC2 mod)
CCS(=O)(=O)N1CCC(C(=O)Nc2ccc(C(C)=O)cc2)CC1	none (no result: KCC2 mod)
CCCOc1ccc(C(=O)NNC(=S)NC(=O)c2ccco2)cc1	KCC2 mod 97, MrgX1 ag 146 | KCC2 secondary inactive | KCC2 bumet counter inactive | KCC2 sec2 0.084 | HEK293 Tl flux 0.086 | KCC2 retest ouab inconclusive | HEK293 Tl flux2 0.084 | MrgX1 ag confirm 661% | HEK293 Ca flux inactive | HEK293 Ca counter inactive | HEK293 Ca cntr2 127
COc1cccc(CNC(=O)Cn2cccc2)c1	MrgX1 antagonist -9.8, KCC2 mod 9.55 | KCC2 secondary inactive | KCC2 bumet counter inactive | KCC2 sec2 inactive | HEK293 Tl flux inactive | KCC2 retest ouab inactive | HEK293 Tl flux2 inactive | MrgX1 antag conf 81.4% | HEK293 Ca flux inactive | HEK293 Ca counter inactive | HEK293 Ca cntr2 inactive
COc1ccc(OC)c(N(CC(=O)N2CCCC2)S(C)(=O)=O)c1	none (no result: KCC2 mod)
CC1CCC2C(C1)OS(=O)(=O)NC2(C)C (configuration not stated)	none (no result: KCC2 mod)
CCCCC(=O)NNC(=S)NC(=O)c1ccc(C)cc1	KCC2 mod 39, MrgX1 ag 150 | KCC2 secondary 0.025 | KCC2 bumet counter 0.064 | KCC2 sec2 0.053 | HEK293 Tl flux 0.052 | KCC2 retest ouab 0.052 | HEK293 Tl flux2 0.056 | MrgX1 ag confirm 712% | HEK293 Ca flux inactive | HEK293 Ca counter inactive | HEK293 Ca cntr2 159
